Source: PubChem
Platelet DG rel: modulates dense granule release in human platelets; human platelet-rich plasma, SFLLRN dense granule ATP release, luminescence; inhibition, %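 (compounds screened at 7.5 µM in platelet-rich plasma)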; 0.22% of 300,000 active;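 active = mean replicate score, as percent of positive control, at or above 50; inconclusive = mean below 50 but at least one replicate at or above 50; inactive = mean and every replicate below 50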
Rce1 inh: blocks yeast Ras-converting enzyme; Q03530; yeast membranes, quenched prenylated peptide cleavage fluorescence; calls only; 0.27% of 290,000 active; AID 2563;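 active = fall in fluorescence gain of 50% or more versus controls, with final raw signal at or below 3038400; inconclusive = same 50% fall but final raw signal above 3038400; inactive = fall in fluorescence gain under 50%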;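 also: plate controls were neutral control wells for no effect and wells lacking membranes for full effect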
Runt-CBFb FRET: Runt domain-CBFb interaction inhibition; inhibition, % at 20 µM; Cerulean-Runt/Venus-CBFb FRET ratio 530/480, 1 h; AID 1496; 0.46% of 220,000 active; Q01196+Q13951;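 active = inhibition over about 50% at 20 µM in the single-dose screen, limit read from the data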;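 also: 0% = DMSO wells and 100% = excess unlabeled CBFb competitor control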
Target sequence (Q01196 whole entry, looked up, the tested form may be a part): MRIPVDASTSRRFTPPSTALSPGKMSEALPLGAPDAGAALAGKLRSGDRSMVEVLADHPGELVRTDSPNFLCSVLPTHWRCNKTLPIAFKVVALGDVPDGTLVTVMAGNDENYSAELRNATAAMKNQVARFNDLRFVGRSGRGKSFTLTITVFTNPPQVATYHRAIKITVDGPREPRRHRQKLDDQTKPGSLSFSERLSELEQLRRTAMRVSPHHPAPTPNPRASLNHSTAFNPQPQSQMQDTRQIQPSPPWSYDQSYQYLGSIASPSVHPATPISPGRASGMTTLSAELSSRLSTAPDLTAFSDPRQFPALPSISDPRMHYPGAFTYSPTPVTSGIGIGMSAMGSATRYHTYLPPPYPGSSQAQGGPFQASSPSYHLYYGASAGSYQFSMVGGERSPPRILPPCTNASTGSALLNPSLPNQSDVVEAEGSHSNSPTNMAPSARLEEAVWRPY
Target sequence (Q13951 whole entry, looked up, the tested form may be a part): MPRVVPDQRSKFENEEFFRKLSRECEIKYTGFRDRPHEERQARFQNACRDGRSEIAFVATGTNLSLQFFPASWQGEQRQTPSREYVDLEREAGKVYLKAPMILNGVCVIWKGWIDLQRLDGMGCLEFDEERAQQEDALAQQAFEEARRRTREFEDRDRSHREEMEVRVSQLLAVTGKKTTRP
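Measured by: fluorescence energy transfer, 422 nm excitation, 530/480 nm emission; Assay system: Cerulean-Runt domain; Medium: Tris pH 7.5 buffer with BSA; Measure: loss of energy transfer signal; Controls: 5 µM unlabeled CBFb as full-inhibition high control; Incubation: protein complex preformed 1 h, compound exposure 1 h, room temperature, dark.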
Runt-SMMHC FRET: inhibitors of human RUNX1 Runt domain binding to CBFb-SMMHC; Cerulean-Runt/Venus-CBFb-SMMHC FRET ratio 530/480, 1 h; Q01196+Q13951; 0.74% of 220,000 active; inhibition, % at 20 µM;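 active = mean inhibition across duplicate retests at 20 µM reaching about 50%, limit read from the data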;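 also: 0% = DMSO wells and 100% = wells with excess untagged CBFb-SMMHC; inhibitors lower the FRET ratio by blocking Runt binding to CBFb-SMMHC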
RanGTP-Imp inh: inhibitors of RanGTP-importin-beta interaction, primary screen, biochemical, FRET, CFP-Ran, YFP-importin-beta, homogeneous. cell-free CFP-Ran/YFP-importin-beta FRET ratio. inhibition, % (test concentration not listed). 1.1% of 300,000 active. AID 2216;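 active = more than half of the replicate wells show a fall in the fluorescence ratio signal beyond about 16%, limit read from the data, passing the limit was not always enough; inconclusive = exactly half of the replicate wells pass the set limit; inactive = fewer than half of replicates pass the limit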;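 also: 0% = DMSO wells and 100% = Ran loaded with GDP instead of GTP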
An asterisk follows results filed as active; i = inactive; ? = inconclusive; / = not tested or not shown; + = active, no number. Shown are actives, neighbours in structure and some others; about 1.8% of the full set was active somewhere.

SMILES | Platelet DG rel | Rce1 inh | Runt-CBFb FRET | Runt-SMMHC FRET | RanGTP-Imp inh
Cn1cccc1/C=C1\CCc2ccccc2C1=O | 67* | i | -7 | -25 | ?
COc1cc(SSc2cc(OC)cc([N+](=O)[O-])c2N)c(N)c([N+](=O)[O-])c1 | 5 | i | 41 | 64* | -12
Cn1c(=N)c(S(=O)(=O)c2ccc(F)cc2)cc2c(=O)n3ccccc3nc21 | -2 | i | 63* | 80* | 5
CCCNC(=O)Cn1sc2nc(C)cc(C)c2c1=O | 6 | i | 14 | 60* | -4
NC(N)=NS(=O)(=O)c1ccc(NC(=S)NC(=O)c2ccc(Br)cc2)cc1 | -2 | i | 2 | -4 | -1
CCN(CC)c1ccc(/C=C(/C#N)C(=O)NC(C)C)o1 | 0 | i | -5 | -2 | -2
CC(=O)N(C)C(c1ccc(N(C)C)cc1)c1nnnn1-c1c(C)cccc1C (stereo not given) | 0 | i | -2 | 2 | 1
COc1ccc(CNC(=O)c2ccc3c(c2)N(C)CCS3)cc1 | 0 | i | / | / | 4
Cc1nc(NC(=O)c2cccc(-c3cc4ccccc4oc3=O)c2)ccc1Br | -7 | + | 0 | 2 | 2
Nc1n[nH]c2cc(=O)n(-c3ccc(Cl)cc3)nc12 | -3 | i | 18 | 54* | 77*
Cc1ccc(C(=O)NNC(=O)C2CCN(C(=O)OC(C)(C)C)CC2)cc1 | -6 | i | / | / | 5
Nc1c(C(=O)Nc2ccc(Cl)c(C(=O)O)c2)sc2nc3c(cc12)CCCC3 | 7 | i | / | / | 4
COc1ccc(C(=O)N2CCCC(c3nc(-c4ccc(OC)c(OC)c4)no3)C2)c(OC)c1 (stereo not given) | 50* | i | 0 | 0 | 0
O=C(NC(C(=O)N/N=C/c1c2ccccc2cc2ccccc12)c1n[nH]c(=O)c2ccccc12)c1ccccc1 (stereo not given) | -3 | i | 1 | 8 | 97*
COc1ccc(-c2cc(C(F)(F)F)c(C#N)c(=O)[nH]2)cc1 | -6 | i | 45 | 105* | 49*
CCn1cc(S(=O)(=O)Nc2cc(C(=O)OC)ccc2C)cn1 | -9 | i | / | / | 32*
COC(=O)c1nn(-c2ccc3c(c2)OCO3)cc1O | 5 | i | / | 2 | 1
O=C(NCCc1c[nH]c2ccccc12)C(=O)NCC1OCCN1S(=O)(=O)c1cc(F)ccc1F (stereo not given) | -3 | i | 0 | 0 | 5
Cc1nc(-c2cccc(Br)c2)ccc1C(=O)O | 9 | i | 1 | 0 | 8
CCOC(=O)N1CCN(CC(=O)N2CCC(C(N)=O)CC2)CC1 | 59* | i | 0 | 5 | -3
Cc1cccc(NS(=O)(=O)c2cc(C(=O)OCC(=O)Nc3cc(C)on3)ccc2C)c1 | 3 | i | -1 | -2 | 1
O=Nc1ccc(NOC(=O)c2ccc(Br)cc2)cc1 | / | / | -2 | 5 | /
COc1cccc(NC(=O)c2ccnc(N3CCC(C(=O)NCc4cc(OC)ccc4OC)CC3)c2)c1 | 10 | i | / | / | -1
COc1cc(OC)c(S(=O)(=O)NC(C)C)cc1S(=O)(=O)NC(C)C | 0 | i | 0 | 2 | -2
Cc1nn2c3c(cnc2c1-c1ccccc1)C(=O)CCC3 | 3 | i | -2 | -2 | 2
SMILES | Platelet DG rel | Rce1 inh | Runt-CBFb FRET | Runt-SMMHC FRET | RanGTP-Imp inh
Cc1cc(C)c2c(N)c(C(=O)NNC(=O)c3ccccc3)sc2n1 | -3 | i | 2 | 2 | 11
Cc1c(Nc2nc3ccccc3nc2N2CCN(c3ccccc3)CC2)c(=O)n(-c2ccccc2)n1C | -8 | i | 1 | -5 | 6
Cc1ccc(NC(=O)c2sccc2C)nc1 | 52* | i | / | / | 2
COc1ccc(-n2c(SCC(=O)NCc3ccco3)nc3sc4c(c3c2=O)CCN(C)C4)cc1 | 11 | i | / | / | 10
Cc1oc(/N=C/c2ccc(O)cc2O)c(C#N)c1C | 2 | i | 78* | 90* | 82*
CCn1nc(NC(=O)c2cccs2)c2cc3ccccc3nc21 | 3 | i | 14 | 24 | 39*
COc1ccc(N2CC(C(=O)NC3CCSC3=O)CC2=O)cc1 (stereo not given) | 11 | i | / | / | 0
COc1ccc2nc(N3CCCCC3)c(C#N)cc2c1 | 3 | i | 74* | 41 | 31*
CNC(=O)/C(C#N)=C/c1c(N2CCN(c3ccccc3)CC2)nc2c(C)cccn2c1=O | 2 | i | / | / | 19*
O=S(=O)(Nc1ccc(-c2nc3cccnc3s2)cc1)c1cc(F)ccc1F | -5 | i | 44 | 85* | 10
CN(C)S(=O)(=O)c1ccc(Cl)c(-c2nnc3n2CCCCC3)c1 | -1 | i | 3 | 1 | -2
COc1ccc(NC(=O)COC(=O)C2CCC(C(C)(C)C)CC2)c([N+](=O)[O-])c1 (stereo not given) | -1 | i | -13 | -8 | 1
CCOCCCNC(=S)NCCCNc1nc2ccc(C)cc2cc1C#N | 1 | i | 93* | 89* | /
CCCOc1c(Br)cc(C2C3=C(CCCC3=O)N(CC)C3=C2C(=O)CCC3)cc1OC | 2 | i | 94* | 90* | 96*
CN(C)CC1CCCCC1OC(=O)c1ccc(Cl)cc1 (stereo not given) | -4 | i | 0 | 2 | 2
O=S(=O)(CC(CN1CCOCC1)N1CCOCC1)c1ccccc1 (stereo not given) | -6 | + | -1 | -2 | 0
CC(=O)C(C)Oc1ccc2c3c(c(=O)oc2c1)CCCCC3 (stereo not given) | 1 | i | 0 | 2 | -3
Cc1ccc(SCC(=O)Nc2ccc(N3CCN(C)CC3)c(F)c2)c(C)c1 | 9 | i | -2 | -107 | -3
COc1ccccc1C(=O)O/N=C(\N)c1ccccn1 | 3 | i | 1 | -6 | 2
Cc1ccc(S(=O)(=O)c2cc3c(=O)n4ccccc4nc3n(C)c2=N)cc1C | 4 | i | / | / | 173*
Cc1ccc2oc(-c3cccc(NC(=O)C4CCCO4)c3)nc2c1 (stereo not given) | 5 | i | -1 | 2 | -3
Cn1c(=O)[nH]c(=O)c2c1nc(N1CCCCCC1)n2CC(N)=O | 70* | i | -3 | 2 | -1
COc1ccc(-c2cnc[nH]2)cc1 | -2 | i | 0 | 2 | 0
Cc1c(NS(=O)(=O)c2cc(Br)cc3c2N(C(=O)C2CC2)CC3)c(=O)n(-c2ccccc2)n1C | 2 | i | 0 | -2 | 0
Fc1ccc(-c2cc3nc(-c4ccccc4)cc(N4CCOCC4)n3n2)cc1 | -34 | / | -1 | 6 | 1
SMILES | Platelet DG rel | Rce1 inh | Runt-CBFb FRET | Runt-SMMHC FRET | RanGTP-Imp inh
COc1ccc(COC(=O)N/N=C(\C)CC(=O)NCc2ccc(Cl)cc2)cc1 | 3 | i | -1 | 3 | -3
Nc1c(C(=O)NCc2ccco2)c2nc3ccccc3nc2n1CCc1ccccc1F | 2 | i | 30 | / | 50*
COc1cc(NC(=S)NC(C)(C)C)c(OC)cc1Cl | 0 | / | 5 | -4 | 11
CNC(=O)N(C1=NCCCCC1)c1ccc(Br)cc1 | 8 | i | 2 | 3 | 1
NC(=O)c1cc2ccccc2oc1=NCc1ccccc1 | 6 | i | -3 | 2 | 6
COC(=O)C1CN(C(=O)COc2cc(C)cc(C)c2)c2ccccc2O1 (stereo not given) | -2 | i | / | / | 5
